Columns and labels:
[1] = melting temperature; fluorescence melt of hairpins on a sequencing array, two-state fit, raised by 9.35 °C to match UV melts; conditions: sodium 0.088 M
Summary of the method: (§1)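 Library hairpins on a sequenced MiSeq flow cell carried annealed Cy3 and quencher oligos, and their Cy3 fluorescence was imaged in 50 mM Na-HEPES pH 8.0 with 25 mM NaCl, in 2.5 °C steps up to 60 °C. Signals were normalised to Cy3 before quenching and to control constructs. Melting temperature and folding enthalpy were obtained from bootstrapped two-state fits, combined by inverse-variance weighting across four replicates, and the fitted temperatures were then raised by 9.35 °C to match UV melts.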

[2] = folding enthalpy; higher = less favourable; fluorescence melt of hairpins on a sequencing array, two-state fit; conditions: sodium 0.088 M
Summary of the method: as §1

GATCACCGCGTGATC ((((((...))))))
Tm [1]: 61.9 °C | folding enthalpy [2]: -35.6 kcal/mol

GATCACCGGGTGATC ((((((...))))))
Tm [1]: 55 °C | folding enthalpy [2]: -30.8 kcal/mol

GATCACCTACGTGATC ((((((....))))))
Tm [1]: 56.6 °C | folding enthalpy [2]: -43 kcal/mol

GATCACCTAGTGATC ((((((...))))))
Tm [1]: 58.2 °C | folding enthalpy [2]: -34.8 kcal/mol

GATCACCTCCGTGATC ((((((....))))))
Tm [1]: 55 °C | folding enthalpy [2]: -32.5 kcal/mol

GATCACCTCGGTGATC ((((((....))))))
Tm [1]: 65.4 °C | folding enthalpy [2]: -37.5 kcal/mol

GATCACCTTGTGATC ((((((...))))))
Tm [1]: 58.8 °C | folding enthalpy [2]: -40.9 kcal/mol

GATCACGAAAGTGAAATC ((((((....)))..)))
Tm [1]: 30.2 °C | folding enthalpy [2]: -10.7 kcal/mol

GATCACGAAAGTGAATC ((((((....))).)))
Tm [1]: 45.6 °C | folding enthalpy [2]: -15.8 kcal/mol

GATCACGAAAGTGACATC ((((((....)))..)))
Tm [1]: 30 °C | folding enthalpy [2]: -10.1 kcal/mol

GATCACGAAAGTGGATC ((((((....))).)))
Tm [1]: 46.9 °C | folding enthalpy [2]: -18.2 kcal/mol

GATCACGAAAGTGGGATC ((((((....)))..)))
Tm [1]: 38 °C | folding enthalpy [2]: -15.6 kcal/mol

GATCACGAAGGTGATC ((((((....))))))
Tm [1]: 65.3 °C | folding enthalpy [2]: -32.7 kcal/mol

GATCACGAGGTGATC ((((((...))))))
Tm [1]: 57.8 °C | folding enthalpy [2]: -33.7 kcal/mol

GATCACGATGGTGATC ((((((....))))))
Tm [1]: 58.8 °C | folding enthalpy [2]: -36.1 kcal/mol

GATCACGCACGTGATC ((((((....))))))
Tm [1]: 68.9 °C | folding enthalpy [2]: -40.5 kcal/mol

GATCACGCATGTGATC ((((((....))))))
Tm [1]: 67.3 °C | folding enthalpy [2]: -43.1 kcal/mol

GATCACGCCGTGATC ((((((...))))))
Tm [1]: 63.2 °C | folding enthalpy [2]: -29.8 kcal/mol

GATCACGCGGTGATC ((((((...))))))
Tm [1]: 59.2 °C | folding enthalpy [2]: -40.2 kcal/mol

GATCACGCTCGTGATC ((((((....))))))
Tm [1]: 60.9 °C | folding enthalpy [2]: -45.5 kcal/mol

GATCACGCTGTGATC ((((((...))))))
Tm [1]: 59.2 °C | folding enthalpy [2]: -39.5 kcal/mol

GATCACGGAAACGTAATC (((.(((....))).)))
Tm [1]: 31.5 °C | folding enthalpy [2]: -20.3 kcal/mol

GATCACGGAAACGTGACC (.(((((....))))).)
Tm [1]: 45.1 °C | folding enthalpy [2]: -14.7 kcal/mol

GATCACGGCGGTGATC ((((((....))))))
Tm [1]: 58.8 °C | folding enthalpy [2]: -45.6 kcal/mol

GATCACGGGGTGATC ((((((...))))))
Tm [1]: 60.3 °C | folding enthalpy [2]: -33.6 kcal/mol

GATCACGGGTGTGATC ((((((....))))))
Tm [1]: 58.8 °C | folding enthalpy [2]: -36.9 kcal/mol

GATCACGTACGTGATC ((((((....))))))
Tm [1]: 64 °C | folding enthalpy [2]: -47.7 kcal/mol

GATCACGTGTGTGATC ((((((....))))))
Tm [1]: 58.9 °C | folding enthalpy [2]: -37.3 kcal/mol

GATCACGTTTGTGATC ((((((....))))))
Tm [1]: 58.5 °C | folding enthalpy [2]: -40.4 kcal/mol

GATCACTAAGGTGATC ((((((....))))))
Tm [1]: 57 °C | folding enthalpy [2]: -35.4 kcal/mol

GATCACTAGGTGATC ((((((...))))))
Tm [1]: 55.2 °C | folding enthalpy [2]: -40.9 kcal/mol

GATCACTATCGTGATC ((((((....))))))
Tm [1]: 55.1 °C | folding enthalpy [2]: -41.2 kcal/mol

GATCACTCTTGTGATC ((((((....))))))
Tm [1]: 56.7 °C | folding enthalpy [2]: -38.5 kcal/mol

GATCACTGAGGTGATC ((((((....))))))
Tm [1]: 59.4 °C | folding enthalpy [2]: -40.5 kcal/mol

GATCACTGATGTGATC ((((((....))))))
Tm [1]: 55.9 °C | folding enthalpy [2]: -34.5 kcal/mol

GATCACTGGGGTGATC ((((((....))))))
Tm [1]: 58.3 °C | folding enthalpy [2]: -47.5 kcal/mol

GATCACTGGGTGATC ((((((...))))))
Tm [1]: 57.3 °C | folding enthalpy [2]: -33.1 kcal/mol

GATCACTGTAGTGATC ((((((....))))))
Tm [1]: 60.6 °C | folding enthalpy [2]: -39.7 kcal/mol

GATCACTGTCGTGATC ((((((....))))))
Tm [1]: 54.9 °C | folding enthalpy [2]: -37.3 kcal/mol

GATCACTGTGTGATC ((((((...))))))
Tm [1]: 61.7 °C | folding enthalpy [2]: -31 kcal/mol

GATCACTGTTGTGATC ((((((....))))))
Tm [1]: 57.5 °C | folding enthalpy [2]: -31.8 kcal/mol

GATCACTTAGGTGATC ((((((....))))))
Tm [1]: 57.6 °C | folding enthalpy [2]: -41.6 kcal/mol

GATCACTTGGGTGATC ((((((....))))))
Tm [1]: 57.1 °C | folding enthalpy [2]: -40 kcal/mol

GATCACTTTGTGATC ((((((...))))))
Tm [1]: 63.1 °C | folding enthalpy [2]: -34.2 kcal/mol

GATCACTTTTGTGATC ((((((....))))))
Tm [1]: 59 °C | folding enthalpy [2]: -43.1 kcal/mol

GATCAGAAACTGATC ((((((...))))))
Tm [1]: 47.5 °C | folding enthalpy [2]: -36.4 kcal/mol

GATCAGAAGGCTGATC ((((((....))))))
Tm [1]: 45.8 °C | folding enthalpy [2]: -29.4 kcal/mol

GATCAGACACTGATC ((((((...))))))
Tm [1]: 48.6 °C | folding enthalpy [2]: -47.1 kcal/mol

GATCAGACAGCTGATC ((((((....))))))
Tm [1]: 45.3 °C | folding enthalpy [2]: -32 kcal/mol

GATCAGACATCTGATC ((((((....))))))
Tm [1]: 48.2 °C | folding enthalpy [2]: -39.6 kcal/mol

GATCAGACCCCTGATC ((((((....))))))
Tm [1]: 47.7 °C | folding enthalpy [2]: -34.7 kcal/mol

GATCAGACTGCTGATC ((((((....))))))
Tm [1]: 48.3 °C | folding enthalpy [2]: -28.1 kcal/mol

GATCAGAGCCCTGATC ((((((....))))))
Tm [1]: 47.7 °C | folding enthalpy [2]: -36.5 kcal/mol

GATCAGAGCCTGATC ((((((...))))))
Tm [1]: 47.4 °C | folding enthalpy [2]: -25.4 kcal/mol

GATCAGAGCTCTGATC ((((((....))))))
Tm [1]: 54.1 °C | folding enthalpy [2]: -53 kcal/mol

GATCAGAGGGCTGATC ((((((....))))))
Tm [1]: 47.7 °C | folding enthalpy [2]: -39.2 kcal/mol

GATCAGAGTGCTGATC ((((((....))))))
Tm [1]: 50.2 °C | folding enthalpy [2]: -31.2 kcal/mol

GATCAGATTGCTGATC ((((((....))))))
Tm [1]: 49.5 °C | folding enthalpy [2]: -39.4 kcal/mol

GATCAGCACCTGATC ((((((...))))))
Tm [1]: 48.3 °C | folding enthalpy [2]: -31.1 kcal/mol

GATCAGCAGCCTGATC ((((((....))))))
Tm [1]: 48.7 °C | folding enthalpy [2]: -36.5 kcal/mol

GATCAGCATACTGATC ((((((....))))))
Tm [1]: 51.4 °C | folding enthalpy [2]: -38.5 kcal/mol

GATCAGCATCTGATC ((((((...))))))
Tm [1]: 46.7 °C | folding enthalpy [2]: -34.2 kcal/mol

GATCAGCCATCTGATC ((((((....))))))
Tm [1]: 49.4 °C | folding enthalpy [2]: -37.4 kcal/mol

GATCAGCCGGCTGATC ((((((....))))))
Tm [1]: 63.4 °C | folding enthalpy [2]: -48 kcal/mol

GATCAGCGAAAGCTAATC (((.(((....))).)))
Tm [1]: 35.9 °C | folding enthalpy [2]: -15.7 kcal/mol

GATCAGCGAAAGCTCATC (((.(((....))).)))
Tm [1]: 29.8 °C | folding enthalpy [2]: -13 kcal/mol

GATCAGCGGCCTGATC ((((((....))))))
Tm [1]: 49.8 °C | folding enthalpy [2]: -36.9 kcal/mol

GATCAGCTAACTGATC ((((((....))))))
Tm [1]: 49.7 °C | folding enthalpy [2]: -40 kcal/mol

GATCAGCTGCCTGATC ((((((....))))))
Tm [1]: 50.5 °C | folding enthalpy [2]: -27.5 kcal/mol

GATCAGCTTACTGATC ((((((....))))))
Tm [1]: 51.3 °C | folding enthalpy [2]: -34 kcal/mol

GATCAGCTTCTGATC ((((((...))))))
Tm [1]: 49.1 °C | folding enthalpy [2]: -31.5 kcal/mol

GATCAGGACCCTGATC ((((((....))))))
Tm [1]: 54.4 °C | folding enthalpy [2]: -39.6 kcal/mol

GATCAGGATGCTGATC ((((((....))))))
Tm [1]: 50.3 °C | folding enthalpy [2]: -43.3 kcal/mol

GATCAGGCACCTGATC ((((((....))))))
Tm [1]: 55.4 °C | folding enthalpy [2]: -41.7 kcal/mol

GATCAGGCACTGATC ((((((...))))))
Tm [1]: 59.8 °C | folding enthalpy [2]: -43.6 kcal/mol

GATCAGGCCACTGATC ((((((....))))))
Tm [1]: 60.8 °C | folding enthalpy [2]: -36.4 kcal/mol

GATCAGGCTCTGATC ((((((...))))))
Tm [1]: 49.1 °C | folding enthalpy [2]: -35.2 kcal/mol

GATCAGGGAAACTTGATC (((((.(....).)))))
Tm [1]: 38.2 °C | folding enthalpy [2]: -30.7 kcal/mol

GATCAGGGAACTGATC ((((((....))))))
Tm [1]: 55.5 °C | folding enthalpy [2]: -33 kcal/mol

GATCAGGGAGCTGATC ((((((....))))))
Tm [1]: 52.4 °C | folding enthalpy [2]: -35.2 kcal/mol

GATCAGGGCCCTGATC ((((((....))))))
Tm [1]: 60.3 °C | folding enthalpy [2]: -58.9 kcal/mol

GATCAGGGCGCTGATC ((((((....))))))
Tm [1]: 55.4 °C | folding enthalpy [2]: -47.4 kcal/mol

GATCAGGGGGCTGATC ((((((....))))))
Tm [1]: 49.7 °C | folding enthalpy [2]: -38.3 kcal/mol

GATCAGGGGTCTGATC ((((((....))))))
Tm [1]: 50.8 °C | folding enthalpy [2]: -32.6 kcal/mol

GATCAGGTACCTGATC ((((((....))))))
Tm [1]: 58.8 °C | folding enthalpy [2]: -40.6 kcal/mol

GATCAGGTACTGATC ((((((...))))))
Tm [1]: 61.4 °C | folding enthalpy [2]: -41.1 kcal/mol

GATCAGGTATCTGATC ((((((....))))))
Tm [1]: 57.5 °C | folding enthalpy [2]: -40.8 kcal/mol

GATCAGGTCACTGATC ((((((....))))))
Tm [1]: 59.4 °C | folding enthalpy [2]: -45.8 kcal/mol

GATCAGTACTCTGATC ((((((....))))))
Tm [1]: 50.4 °C | folding enthalpy [2]: -43.4 kcal/mol

GATCAGTAGGCTGATC ((((((....))))))
Tm [1]: 52.4 °C | folding enthalpy [2]: -42.3 kcal/mol

GATCAGTATGCTGATC ((((((....))))))
Tm [1]: 55.2 °C | folding enthalpy [2]: -36.1 kcal/mol

GATCAGTCAGCTGATC ((((((....))))))
Tm [1]: 51.3 °C | folding enthalpy [2]: -40.9 kcal/mol

GATCAGTGACCTGATC ((((((....))))))
Tm [1]: 48.7 °C | folding enthalpy [2]: -30.1 kcal/mol

GATCAGTGGCTGATC ((((((...))))))
Tm [1]: 49.7 °C | folding enthalpy [2]: -22 kcal/mol

GATCAGTGTTCTGATC ((((((....))))))
Tm [1]: 50.2 °C | folding enthalpy [2]: -37.3 kcal/mol

GATCAGTTCCCTGATC ((((((....))))))
Tm [1]: 49.7 °C | folding enthalpy [2]: -32 kcal/mol
